Laboratory results reported in ChEMBL document CHEMBL5230083, “Novel 2, 5-diketopiperazine derivatives as potent selective histone deacetylase 6 inhibitors: Rational design, synthesis and antiproliferative activity” (Eur J Med Chem, 2020).

Experiments:
SR = assay: Antiproliferative activity against human SR cells assessed as cell growth at 10 uM incubated for 48 hrs by SRB assay relative to control; type: functional; details: read-out: Activity
Summary of the method: (§1)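 NCI-60 single-dose screen: compounds tested at 10 μM, and growth percent of each cell line calculated. The full method follows the NCI DTP protocol.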

DU-145 = assay: Antiproliferative activity against human DU-145 cells assessed as cell growth at 10 uM incubated for 48 hrs by SRB assay relative to control; type: functional; details: read-out: Activity
Summary of the method: (§2)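 Single-concentration screen at 10 μM run by NCI on its NCI-60 human tumour panel (blood, lung, colon, CNS, melanoma, ovary, kidney, prostate, breast), following the NCI-60 published methodology. Read-out is growth percent relative to untreated cells.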

NCI/ADR-RES = assay: Antiproliferative activity against human NCI/ADR-RES cells assessed as cell growth at 10 uM incubated for 48 hrs by SRB assay relative to control; type: functional; details: read-out: Activity; summary of the method: as §2
TK-10 = assay: Antiproliferative activity against human TK-10 cells assessed as cell growth at 10 uM incubated for 48 hrs by SRB assay relative to control; type: functional; details: read-out: Activity; summary of the method: as §1
NCI-H322M = assay: Antiproliferative activity against human NCI-H322M cells assessed as cell growth at 10 uM incubated for 48 hrs by SRB assay relative to control; type: functional; details: read-out: Activity; summary of the method: as §2
NCI-H23 = assay: Antiproliferative activity against human NCI-H23 cells assessed as cell growth at 10 uM incubated for 48 hrs by SRB assay relative to control; type: functional; details: read-out: Activity; summary of the method: as §2
HOP-62 = assay: Antiproliferative activity against human HOP-62 cells assessed as cell growth at 10 uM incubated for 48 hrs by SRB assay relative to control; type: functional; details: read-out: Activity; summary of the method: as §2
KM12 = assay: Antiproliferative activity against human KM12 cells assessed as cell growth at 10 uM incubated for 48 hrs by SRB assay relative to control; type: functional; details: read-out: Activity; summary of the method: as §2
CAKI-1 = assay: Antiproliferative activity against human CAKI-1 cells assessed as cell growth at 10 uM incubated for 48 hrs by SRB assay relative to control; type: functional; details: read-out: Activity; summary of the method: as §2
Histone deacetylase 8 = target: T1, Histone deacetylase 8 (Homo sapiens, UniProt Q9BY41); assay: Inhibition of HDAC8 (unknown origin) using Fluor de lys as substrate by fluorescence based analysis
T1 sequence (Q9BY41 whole entry): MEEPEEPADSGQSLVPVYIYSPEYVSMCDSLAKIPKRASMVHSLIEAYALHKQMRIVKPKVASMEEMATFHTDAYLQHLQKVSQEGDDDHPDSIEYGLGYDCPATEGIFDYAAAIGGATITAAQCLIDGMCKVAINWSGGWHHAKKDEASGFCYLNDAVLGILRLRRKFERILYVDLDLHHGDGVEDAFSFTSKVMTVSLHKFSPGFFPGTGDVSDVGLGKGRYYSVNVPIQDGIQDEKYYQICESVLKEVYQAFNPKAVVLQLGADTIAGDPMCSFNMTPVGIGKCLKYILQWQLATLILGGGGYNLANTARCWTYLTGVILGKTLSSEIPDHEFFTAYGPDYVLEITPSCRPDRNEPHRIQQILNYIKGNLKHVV

MDA-MB-435 = assay: Antiproliferative activity against human MDA-MB-435 cells assessed as cell growth at 10 uM incubated for 48 hrs by SRB assay relative to control; type: functional; details: read-out: Activity; summary of the method: as §2
IGROV-1 = assay: Antiproliferative activity against human IGROV-1 cells assessed as cell growth at 10 uM incubated for 48 hrs by SRB assay relative to control; type: functional; details: read-out: Activity; summary of the method: as §2
SF-268 = assay: Antiproliferative activity against human SF-268 cells assessed as cell growth at 10 uM incubated for 48 hrs by SRB assay relative to control; type: functional; details: read-out: Activity; summary of the method: as §2
A498 = assay: Antiproliferative activity against human A498 cells assessed as cell growth at 10 uM incubated for 48 hrs by SRB assay relative to control; type: functional; details: read-out: Activity; summary of the method: as §2
SK-OV-3 = assay: Antiproliferative activity against human SK-OV-3 cells assessed as cell growth at 10 uM incubated for 48 hrs by SRB assay relative to control; type: functional; details: read-out: Activity; summary of the method: as §1
MDA-MB-231 = assay: Antiproliferative activity against human MDA-MB-231 cells assessed as cell growth at 10 uM incubated for 48 hrs by SRB assay relative to control; type: functional; details: read-out: Activity; summary of the method: as §2
Hs-578T = assay: Antiproliferative activity against human Hs-578T cells assessed as cell growth at 10 uM incubated for 48 hrs by SRB assay relative to control; type: functional; details: read-out: Activity; summary of the method: as §2
SK-MEL-28 = assay: Antiproliferative activity against human SK-MEL-28 cells assessed as cell growth at 10 uM incubated for 48 hrs by SRB assay relative to control; type: functional; details: read-out: Activity; summary of the method: as §2
NCI-H522 = assay: Antiproliferative activity against human NCI-H522 cells assessed as cell growth at 10 uM incubated for 48 hrs by SRB assay relative to control; type: functional; details: read-out: Activity; summary of the method: as §2
UO-31 = assay: Antiproliferative activity against human UO-31 cells assessed as cell growth at 10 uM incubated for 48 hrs by SRB assay relative to control; type: functional; details: read-out: Activity; summary of the method: as §1
MOLT-4 = assay: Antiproliferative activity against human MOLT-4 cells assessed as cell growth at 10 uM incubated for 48 hrs by SRB assay relative to control; type: functional; details: read-out: Activity; summary of the method: as §2
UACC-257 = assay: Antiproliferative activity against human UACC-257 cells assessed as cell growth at 10 uM incubated for 48 hrs by SRB assay relative to control; type: functional; details: read-out: Activity; summary of the method: as §1
RXF 393 = assay: Antiproliferative activity against human RXF 393 cells assessed as cell growth at 10 uM incubated for 48 hrs by SRB assay relative to control; type: functional; details: read-out: Activity; summary of the method: as §2
OVCAR-3 = assay: Antiproliferative activity against human OVCAR-3 cells assessed as cell growth at 10 uM incubated for 48 hrs by SRB assay relative to control; type: functional; details: read-out: Activity; summary of the method: as §2
K562 = assay: Antiproliferative activity against human K562 cells assessed as cell growth at 10 uM incubated for 48 hrs by SRB assay relative to control; type: functional; details: read-out: Activity; summary of the method: as §2
T47D = assay: Antiproliferative activity against human T47D cells assessed as cell growth at 10 uM incubated for 48 hrs by SRB assay relative to control; type: functional; details: read-out: Activity; summary of the method: as §1
RPMI-8226 = assay: cells; type: functional, cell-based; details: Homo sapiens, RPMI-8226, 72 h
EKVX = assay: Antiproliferative activity against human EKVX cells assessed as cell growth at 10 uM incubated for 48 hrs by SRB assay relative to control; type: functional; details: read-out: Activity; summary of the method: as §2
OVCAR-8 = assay: Antiproliferative activity against human OVCAR-8 cells assessed as cell growth at 10 uM incubated for 48 hrs by SRB assay relative to control; type: functional; details: read-out: Activity; summary of the method: as §2
U-251 = assay: Antiproliferative activity against human U-251 cells assessed as cell growth at 10 uM incubated for 48 hrs by SRB assay relative to control; type: functional; details: read-out: Activity; summary of the method: as §1
LOX IMVI = assay: Antiproliferative activity against human LOX IMVI cells assessed as cell growth at 10 uM incubated for 48 hrs by SRB assay relative to control; type: functional; details: read-out: Activity; summary of the method: as §2
SN12C = assay: Antiproliferative activity against human SN12C cells assessed as cell growth at 10 uM incubated for 48 hrs by SRB assay relative to control; type: functional; details: read-out: Activity; summary of the method: as §1
SK-MEL-5 = assay: Antiproliferative activity against human SK-MEL-5 cells assessed as cell growth at 10 uM incubated for 48 hrs by SRB assay relative to control; type: functional; details: read-out: Activity; summary of the method: as §1
PC-3 = assay: Antiproliferative activity against human PC-3 cells assessed as cell growth at 10 uM incubated for 48 hrs by SRB assay relative to control; type: functional; details: read-out: Activity; summary of the method: as §2

`O=C1CN(Cc2ccc(C(=O)NO)cc2)C(=O)[C@@H](Cc2c[nH]c3ccccc23)N1` was tested, and the growth at 10 µM (SR) was 115%, the growth at 10 µM (DU-145) was 107% and the growth at 10 µM (NCI/ADR-RES) was 104%. It also gave a growth at 10 µM (TK-10) of 103%, a growth at 10 µM (NCI-H322M) of 99.1% and a growth at 10 µM (NCI-H23) of 101%. The growth at 10 µM (HOP-62) was 102%, the growth at 10 µM (KM12) was 102% and the growth at 10 µM (CAKI-1) was 93.8%. For the same molecule, the IC50 (Histone deacetylase 8) was 513 nM, the growth at 10 µM (MDA-MB-435) was 102% and the growth at 10 µM (IGROV-1) was 101%. For the same molecule, the growth at 10 µM (SF-268) was 99.3%, the growth at 10 µM (A498) was 85% and the growth at 10 µM (SK-OV-3) was 96.5%. It also gave a growth at 10 µM (MDA-MB-231) of 107%, a growth at 10 µM (Hs-578T) of 104% and a growth at 10 µM (SK-MEL-28) of 110%. The growth at 10 µM (NCI-H522) was 96.7%, the growth at 10 µM (UO-31) was 91.1% and the growth at 10 µM (MOLT-4) was 86.8%. The growth at 10 µM (UACC-257) was 96.1%, the growth at 10 µM (RXF 393) was 105% and the growth at 10 µM (OVCAR-3) was 104%. It also gave a growth at 10 µM (K562) of 100%, a growth at 10 µM (T47D) of 87.3% and an IC50 (RPMI-8226) of 33.2 µM. The growth at 10 µM (EKVX) was 106%, the growth at 10 µM (OVCAR-8) was 94.8% and the growth at 10 µM (U-251) was 96.7%. It also gave a growth at 10 µM (LOX IMVI) of 106%, a growth at 10 µM (SN12C) of 100% and a growth at 10 µM (SK-MEL-5) of 108%. The growth at 10 µM (PC-3) was 97.5%.

In the case of `O=C(NO)c1ccc(CN2CC(=O)N(Cc3ccccc3)[C@H](Cc3ccccc3)C2=O)cc1`, the growth at 10 µM (SR) is reported as 63.5%, the growth at 10 µM (DU-145) is reported as 87% and the growth at 10 µM (NCI/ADR-RES) is reported as 94.5%. For the same molecule, the growth at 10 µM (TK-10) was 88.1%, the growth at 10 µM (NCI-H322M) was 89.5% and the growth at 10 µM (NCI-H23) was 86.7%. The growth at 10 µM (HOP-62) was 87.8%, the growth at 10 µM (KM12) was 86.9% and the growth at 10 µM (CAKI-1) was 96.5%. The IC50 (Histone deacetylase 8) was 145 nM, the growth at 10 µM (MDA-MB-435) was 91.3% and the growth at 10 µM (IGROV-1) was 89%. For the same molecule, the growth at 10 µM (SF-268) was 96.5%, the growth at 10 µM (A498) was 67.4% and the growth at 10 µM (SK-OV-3) was 90.4%. For the same molecule, the growth at 10 µM (MDA-MB-231) was 95.2%, the growth at 10 µM (Hs-578T) was 82% and the growth at 10 µM (SK-MEL-28) was 95.4%. It also gave a growth at 10 µM (NCI-H522) of 69.8%, a growth at 10 µM (UO-31) of 69.5% and a growth at 10 µM (MOLT-4) of 76.7%. It also gave a growth at 10 µM (UACC-257) of 69.3%, a growth at 10 µM (RXF 393) of 86% and a growth at 10 µM (OVCAR-3) of 79.7%. It also gave a growth at 10 µM (K562) of 76.4%, a growth at 10 µM (T47D) of 69.1% and an IC50 (RPMI-8226) of 11.7 µM. The growth at 10 µM (EKVX) was 88.2%, the growth at 10 µM (OVCAR-8) was 75% and the growth at 10 µM (U-251) was 81.3%. For the same molecule, the growth at 10 µM (LOX IMVI) was 93.2%, the growth at 10 µM (SN12C) was 96.6% and the growth at 10 µM (SK-MEL-5) was 96.7%. It also gave a growth at 10 µM (PC-3) of 76.5%.
